Measurements published in ChEMBL document CHEMBL4219194, “Diversity-oriented synthesis of pyrazoles derivatives from flavones and isoflavones leads to the discovery of promising reversal agents of fluconazole resistance in Candida albicans” (2018).
≈ marks a conversion by molar mass, not a printed value.

Assays:
Format in all cases: functional
Candida albicans [1] = assay: Antifungal activity against Candida albicans SC5314 after 48 hrs by broth microdilution method; settings: SC5314, 48 h
Outline: (§1)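 MIC80 read by broth microdilution, with fluconazole as the positive antifungal agent. Values are reported in µg/mL as means of three independent experiments. Strains: wild-type SC5314 and DSY654, which lacks the Cdr1 and Cdr2 efflux pumps.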

Candida albicans [2] = assay: Antifungal activity against CDR1 and CDR2 efflux pump deficient Candida albicans DSY654 after 48 hrs by broth microdilution method; settings: DSY654, 48 h; outline: as §1
Candida albicans [3] = assay: Antifungal activity against fluconazole-resistant Candida albicans 28A after 48 hrs by broth microdilution method
Outline: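 Clinical fluconazole-resistant isolates tested in broth microdilution with the compound alone. The endpoint is MIC80, the lowest concentration giving 80% growth inhibition, in µg/mL.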

Candida albicans [4] = assay: Synergistic antifungal activity against fluconazole-resistant Candida albicans 28A after 48 hrs in presence of fluconazole by broth microdilution checkerboard method
Outline: (§2)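 Checkerboard dose-response matrix on strain 28A with gradients of fluconazole and the test compound in RPMI 1640, read after 48 h at 35 °C. MIC80 is taken alone and in combination, and FICI is calculated. Synergy is FICI ≤0.5, indifference >0.5-4, and antagonism >4.0.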

Candida albicans [5] = assay: Potentiation of fluconazole-induced antifungal activity against fluconazole-resistant Candida albicans 28A assessed as fluconazole MIC80 after 48 hrs by broth microdilution checkerboard method; outline: as §2
Candida albicans [6] = assay: Potentiation of fluconazole-induced antifungal activity against fluconazole-resistant Candida albicans 28A after 48 hrs by broth microdilution checkerboard method; outline: as §2

Row | Structure (SMILES) | MIC80 (Candida albicans [1]) [µg/mL] | MIC80 (Candida albicans [2]) [µg/mL] | MIC80 (Candida albicans [3]) [µg/mL] | MIC80 (Candida albicans [4]) [µg/mL] | MIC80 (Candida albicans [5]) [µg/mL] | fractional inhibitory concentration index (FICI) (Candida albicans [6])
1 | COc1ccc(-c2c[nH]nc2-c2ccc(O)cc2O)cc1 | > 128 | > 128 | > 128 | > 128 | > 128 | 2
2 | Oc1ccccc1-c1cc(-c2ccccc2)[nH]n1 | 16 (≈ 67.7 µM) | 8 (≈ 33.9 µM) | 64 (≈ 271 µM) | 16 | 2 | 0.266
3 | COc1ccc(C2=CC(c3c(O)cc(OC)cc3OC)=NCCN2)cc1 | > 128 | 16 (≈ 45.1 µM) | > 128 | > 128 | > 128 | 2
4 | OCCn1cc(-c2ccc(O)cc2)c(-c2ccc(O)cc2O)n1 | > 128 | > 128 | > 128 | > 128 | > 128 | 2
5 | COc1ccc(-c2cnn(-c3ccccc3)c2-c2c(O)cc(OC)cc2OC)cc1 | > 128 | > 128 | > 128 | > 128 | > 128 | 2
6 | COc1ccc(-c2cn[nH]c2-c2c(O)cc(O)cc2O)cc1 | > 128 | > 128 | > 128 | > 128 | > 128 | 2
7 | Oc1ccc(C2=NCCNC(c3ccccc3)=C2)c(O)c1O | > 128 | 32 (≈ 108 µM) | > 128 | > 128 | > 128 | 2
8 | Oc1ccccc1C1=NCCNC(c2ccccc2)=C1 | > 128 | > 128 | > 128 | > 128 | > 128 | 2
9 | OCCn1cc(-c2ccc(O)cc2)c(-c2ccc(O)c(C3OC(CO)C(O)C(O)C3O)c2O)n1 (stereo not given) | > 128 | > 128 | > 128 | > 128 | > 128 | 2
10 | OCCn1ncc(-c2ccc(O)cc2)c1-c1ccc(O)cc1O | > 128 | > 128 | > 128 | > 128 | > 128 | 2
11 | OCCn1nc(-c2ccccc2)cc1-c1ccccc1O | > 128 | 8 (≈ 28.5 µM) | > 128 | > 128 | > 128 | 2
12 | COc1ccc(-c2cn[nH]c2-c2c(O)cc(OC)cc2OC)cc1 | > 128 | > 128 | > 128 | > 128 | > 128 | 2
13 | COc1ccc(-c2cnn(CCO)c2-c2ccc(O)cc2O)cc1 | > 128 | > 128 | > 128 | > 128 | > 128 | 2
14 | COc1cc(O)c(-c2cc(-c3ccccc3)nn2-c2ccccc2)c(OC)c1 | > 128 | > 128 | > 128 | > 128 | > 128 | 2
15 | Oc1cc(O)c(-c2cc(-c3ccccc3)n[nH]2)c(O)c1 | > 128 | > 128 | > 128 | 8 | 2 | 0.078
16 | COc1ccc(-c2cc(-c3ccccc3)[nH]n2)c(O)c1OC | > 128 | > 128 | > 128 | > 128 | > 128 | 2
17 | CCn1cc(-c2ccc(OC)cc2)c(-c2ccc(O)cc2O)n1 | > 128 | > 128 | > 128 | > 128 | > 128 | 2
18 | COc1ccc(-n2nc(-c3ccccc3)cc2-c2c(O)cc(OC)c(OC)c2OC)cc1 | > 128 | 4 (≈ 9.25 µM) | > 128 | > 128 | > 128 | 2
19 | Oc1ccc(-c2cn[nH]c2-c2ccc(O)cc2O)cc1 | > 128 | > 128 | > 128 | > 128 | > 128 | 2
20 | OCCn1ncc(-c2ccc(O)cc2)c1-c1ccc(O)c(C2OC(CO)C(O)C(O)C2O)c1O (stereo not given) | > 128 | > 128 | > 128 | > 128 | > 128 | 2

Row | Structure (SMILES) | MIC80 (Candida albicans [1]) [µg/mL] | MIC80 (Candida albicans [2]) [µg/mL] | MIC80 (Candida albicans [3]) [µg/mL] | MIC80 (Candida albicans [4]) [µg/mL] | MIC80 (Candida albicans [5]) [µg/mL] | fractional inhibitory concentration index (FICI) (Candida albicans [6])
21 | COc1ccc(-c2cnn(-c3ccccc3)c2-c2ccc(O)cc2O)cc1 | > 128 | > 128 | > 128 | 16 | 2 | 0.141
22 | COc1cc(O)c(-c2cc(-c3ccccc3)n(CCO)n2)c(OC)c1 | > 128 | 4 (≈ 11.8 µM) | > 128 | 32 | 2 | 0.266
23 | CCn1ncc(-c2ccc(OC)cc2)c1-c1ccc(O)cc1O | > 128 | > 128 | > 128 | 32 | 2 | 0.266
24 | COc1ccc(-c2cnn(-c3ccc(OC)cc3)c2-c2ccc(O)cc2O)cc1 | > 128 | > 128 | > 128 | > 128 | > 128 | 2
25 | COc1ccc(-c2cn(CCO)nc2-c2ccc(O)cc2O)cc1 | > 128 | > 128 | > 128 | > 128 | > 128 | 2
26 | COc1ccc(C2=NCCNC(c3ccccc3)=C2)c(O)c1OC | > 128 | > 128 | > 128 | > 128 | > 128 | 2
27 | CCn1ncc(-c2ccc(O)cc2)c1-c1ccc(O)c(C2OC(CO)C(O)C(O)C2O)c1O (stereo not given) | > 128 | > 128 | > 128 | > 128 | > 128 | 2
28 | CCn1cc(-c2ccc(O)cc2)c(-c2ccc(O)c(C3OC(CO)C(O)C(O)C3O)c2O)n1 (stereo not given) | > 128 | > 128 | > 128 | > 128 | > 128 | 2
29 | Oc1ccc(-c2cnn(-c3ccccc3)c2-c2ccc(O)cc2O)cc1 | > 128 | > 128 | > 128 | > 128 | > 128 | 2
30 | Oc1ccc(-c2cc(-c3ccccc3)n[nH]2)c(O)c1O | 8 (≈ 29.8 µM) | 8 (≈ 29.8 µM) | > 128 | > 128 | > 128 | 2
31 | Oc1ccccc1-c1cc(-c2ccccc2)nn1-c1ccccc1 | 128 (≈ 410 µM) | 8 (≈ 25.6 µM) | 128 (≈ 410 µM) | 128 | 2 | 1.016
32 | COc1ccc(-n2nc(-c3c(O)cc(OC)c(OC)c3OC)cc2-c2ccccc2)cc1 | > 128 | > 128 | > 128 | > 128 | > 128 | 2
33 | Oc1ccc(-c2cn[nH]c2-c2c(O)cc(O)cc2O)cc1 | > 128 | > 128 | > 128 | > 128 | > 128 | 2
34 | COc1cc(O)c(C2=NCCNC(c3ccccc3)=C2)c(OC)c1 | 128 (≈ 395 µM) | 8 (≈ 24.7 µM) | 128 (≈ 395 µM) | 32 | 2 | 0.266
35 | Oc1ccc(-c2cc(-c3c(O)cc(O)cc3O)[nH]n2)cc1 | > 128 | > 128 | > 128 | 1 | 0.5 | 0.012
36 | COc1cc(O)c(-c2cc(-c3ccccc3)[nH]n2)c(OC)c1OC | 64 (≈ 196 µM) | 2 (≈ 6.13 µM) | 64 (≈ 196 µM) | 16 | 2 | 0.266
37 | COc1cc(O)c(-c2cc(-c3ccccc3)nn2-c2ccccc2)c(OC)c1OC | > 128 | > 128 | > 128 | > 128 | > 128 | 2
38 | OCC1OC(c2c(O)ccc(-c3n[nH]cc3-c3ccc(O)cc3)c2O)C(O)C(O)C1O (stereo not given) | > 128 | 16 (≈ 37.2 µM) | > 128 | > 128 | > 128 | 2
39 | COc1ccc(-c2cc(-c3c(O)cc(OC)cc3OC)[nH]n2)cc1 | > 128 | > 128 | > 128 | > 128 | > 128 | 2
40 | COc1cc(O)c(-c2cc(-c3ccccc3)n(-c3ccccc3)n2)c(OC)c1OC | > 128 | > 128 | > 128 | > 128 | > 128 | 2
